Laboratory results: ChEMBL document CHEMBL5038587, “Synthesis of Methoxy-, Methylenedioxy-, Hydroxy-, and Halo-Substituted Benzophenanthridinone Derivatives as DNA Topoisomerase IB (TOP1) and Tyrosyl-DNA Phosphodiesterase 1 (TDP1) Inhibitors and Their Biological Activity for Drug-Resistant Cancer” (J Med Chem, 2021)
Active and inactive are the calls of the source. The rule behind the calls is not given here.

Assays:
[1] = target: T1, Tyrosyl-DNA phosphodiesterase 1 (Homo sapiens, UniProt Q9NUW8); experiment: Induction of TDP1-DNA complex formation in human MCF7 cells at 10 uM by ICE assay; assay type: cell-based
T1 sequence (Q9NUW8 whole entry): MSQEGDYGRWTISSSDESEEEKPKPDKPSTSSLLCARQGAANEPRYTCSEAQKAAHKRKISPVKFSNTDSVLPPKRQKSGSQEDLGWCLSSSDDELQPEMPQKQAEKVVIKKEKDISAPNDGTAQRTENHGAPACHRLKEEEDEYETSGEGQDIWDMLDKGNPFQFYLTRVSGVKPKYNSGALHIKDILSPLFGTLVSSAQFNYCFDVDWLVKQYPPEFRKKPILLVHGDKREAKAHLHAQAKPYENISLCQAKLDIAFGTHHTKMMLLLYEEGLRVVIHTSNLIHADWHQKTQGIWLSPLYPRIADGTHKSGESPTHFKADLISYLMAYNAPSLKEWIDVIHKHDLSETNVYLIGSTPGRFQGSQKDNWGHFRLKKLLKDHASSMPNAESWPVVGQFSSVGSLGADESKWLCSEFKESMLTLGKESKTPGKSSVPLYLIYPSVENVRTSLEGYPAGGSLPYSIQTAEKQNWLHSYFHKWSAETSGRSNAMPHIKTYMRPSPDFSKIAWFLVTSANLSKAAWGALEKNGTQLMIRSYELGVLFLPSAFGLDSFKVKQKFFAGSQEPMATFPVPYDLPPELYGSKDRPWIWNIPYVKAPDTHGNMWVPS
Procedure, shortened: (§1)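 Genomic DNA isolated with DNAzol and ethanol precipitation, then 2 µg slot-blotted onto nitrocellulose in 25 mM NaH2PO4 pH 6.5. Probed with rabbit anti-TDP1 (1:1000) overnight at 4 °C, then HRP secondary, with chemiluminescent read-out.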

[2] = system: MCF7; experiment: Induction of apoptosis in human MCF7 cells assessed as necrotic cells at 2 uM measured after 24 hrs by Annexin V-FITC/propidium iodide staining based flow cytometry; assay type: functional
Procedure, shortened: (§2)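 MCF-7 cells (2×10^5 per dish) exposed to compound at 1, 2 or 4 µM for 24 h. Cells resuspended in binding buffer and stained with Annexin V-FITC plus propidium iodide for 15 min at 25 °C in the dark. Viable, early apoptotic, late apoptotic and necrotic fractions quantified by flow cytometry.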

[3] = system: MCF7; experiment: Synergistic cytotoxicity against human MCF7/TDP1 cells assessed as combination index measured after 96 hrs in presence of TPT by MTT assay; assay type: functional
[4] = system: MCF7; experiment: Cytotoxicity against human MCF-7/TDP1 cells assessed as cell growth inhibition after 72 hrs by MTT assay; assay type: functional
Procedure, shortened: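 MCF-7/TDP1 is a TDP1-overexpressing line made by transfecting parental MCF-7, grown in RPMI 1640 or DMEM with 10% FBS at 37 °C, 5% CO2. DMSO-dissolved compounds tested at five doses from 0.01 to 100 µM, read by MTT. GI50 (mean ± SD, at least three repeats) fitted by nonlinear regression against control.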

[5] = system: MCF7; experiment: Induction of apoptosis in human MCF7 cells assessed as viable cells at 2 uM measured after 24 hrs by Annexin V-FITC/propidium iodide staining based flow cytometry (Rvb=99.05%); assay type: functional; conditions: read-out: Activity; procedure, shortened: as §2
[6] = system: MCF7; experiment: Induction of apoptosis in human MCF7 cells assessed as early apoptotic cells at 2 uM measured after 24 hrs by Annexin V-FITC/propidium iodide staining based flow cytometry (Rvb=0.12%); assay type: functional; procedure, shortened: as §2
[7] = system: MCF7; experiment: Induction of apoptosis in human MCF7 cells assessed as late apoptotic cells at 2 uM measured after 24 hrs by Annexin V-FITC/propidium iodide staining based flow cytometry (Rvb=0%); assay type: functional; procedure, shortened: as §2
[8] = system: MCF7; experiment: Synergistic cytotoxicity against human MCF7 cells assessed as combination index measured after 96 hrs in presence of TPT by MTT assay; assay type: functional
[9] = system: MCF7; experiment: Induction of apoptosis in human MCF7 cells assessed as viable cells at 1 uM measured after 24 hrs by Annexin V-FITC/propidium iodide staining based flow cytometry (Rvb=99.05%); assay type: functional; conditions: read-out: Activity; procedure, shortened: as §2
[10] = target: T1, Tyrosyl-DNA phosphodiesterase 1; experiment: Induction of TDP1-DNA complex formation in human MCF7 cells at 100 uM by ICE assay; assay type: cell-based; procedure, shortened: as §1
[11] = system: MCF7; experiment: Induction of DNA damage in human MCF7 cells assessed as decrease in TPT-induced gammaH2AX foci at 2 uM measured after 6 hrs by DAPI staining based immunofluorescence assay; assay type: functional; design: scale not given: the % may be the effect or the level left
Procedure, shortened: (§3)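 Fixed in 4% paraformaldehyde, permeabilized with 0.5% Triton X-100, blocked in 5% goat serum. Stained with γH2AX antibody overnight at 4 °C, then Alexa 488 secondary plus DAPI 2 µg/mL. Foci counted by confocal microscopy, at least three independent repeats.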

[12] = target: T2, DNA topoisomerase 1 (Homo sapiens) (UniProt P11387); experiment: Inhibition of recombinant TOP1 (unknown origin) at 1 uM using 3'-[32P]-labeled 117 bp DNA oligonucleotides as substrate incubated for 20 mins by PAGE analysis relative to CPT
T2 sequence (whole entry): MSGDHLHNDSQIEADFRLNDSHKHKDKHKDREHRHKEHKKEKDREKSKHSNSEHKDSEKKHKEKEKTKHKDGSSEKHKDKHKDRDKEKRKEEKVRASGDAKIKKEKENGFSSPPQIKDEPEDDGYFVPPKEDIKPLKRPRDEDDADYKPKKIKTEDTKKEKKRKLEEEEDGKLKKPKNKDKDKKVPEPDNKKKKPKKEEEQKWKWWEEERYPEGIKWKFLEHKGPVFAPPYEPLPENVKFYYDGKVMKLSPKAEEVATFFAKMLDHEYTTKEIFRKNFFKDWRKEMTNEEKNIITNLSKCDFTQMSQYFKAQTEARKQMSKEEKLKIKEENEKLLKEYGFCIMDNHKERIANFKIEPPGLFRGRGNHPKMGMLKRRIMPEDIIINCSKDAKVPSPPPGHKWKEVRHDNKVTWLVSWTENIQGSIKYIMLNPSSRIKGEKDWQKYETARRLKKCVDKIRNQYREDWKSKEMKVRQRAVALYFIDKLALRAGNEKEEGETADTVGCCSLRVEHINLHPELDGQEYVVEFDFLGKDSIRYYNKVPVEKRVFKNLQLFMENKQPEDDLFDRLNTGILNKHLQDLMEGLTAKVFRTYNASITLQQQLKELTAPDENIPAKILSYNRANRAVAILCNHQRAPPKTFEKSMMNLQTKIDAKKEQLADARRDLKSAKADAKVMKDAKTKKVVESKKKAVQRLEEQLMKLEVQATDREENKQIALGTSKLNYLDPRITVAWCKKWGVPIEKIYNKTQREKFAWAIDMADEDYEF
Procedure, shortened: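 3'-[32P]-labeled 117 bp oligonucleotide (~2 nM) with recombinant TOP1 and compound, 25 °C, 20 min. Buffer: 10 mM Tris-HCl pH 7.5, 50 mM KCl, 5 mM MgCl2, 0.1 mM EDTA, BSA. Stopped with 0.5% SDS and run on 20% denaturing PAGE with phosphorimaging.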

[13] = system: MCF7; experiment: Induction of apoptosis in human MCF7 cells assessed as early apoptotic cells at 1 uM measured after 24 hrs by Annexin V-FITC/propidium iodide staining based flow cytometry (Rvb=0.12%); assay type: functional; procedure, shortened: as §2
[14] = target: T1, Tyrosyl-DNA phosphodiesterase 1; experiment: Induction of TDP1-DNA complex formation in human MCF7/TDP1 cells at 10 uM by ICE assay; assay type: cell-based; procedure, shortened: as §1
[15] = system: MCF7; experiment: Induction of apoptosis in human MCF7 cells assessed as late apoptotic cells at 4 uM measured after 24 hrs by Annexin V-FITC/propidium iodide staining based flow cytometry (Rvb=0%); assay type: functional; procedure, shortened: as §2
[16] = system: MCF7; experiment: Induction of apoptosis in human MCF7 cells assessed as late apoptotic cells at 1 uM measured after 24 hrs by Annexin V-FITC/propidium iodide staining based flow cytometry (Rvb=0%); assay type: functional; procedure, shortened: as §2
[17] = target: T1, Tyrosyl-DNA phosphodiesterase 1; experiment: Induction of TDP1-DNA complex formation in human […] cells at 10 to 100 uM in presence of TPT by ICE assay; assay type: cell-based; conditions: dose 10-100 µM; procedure, shortened: as §1
[18] = system: DU-145; experiment: Cytotoxicity against human DU145 cells assessed as cell growth inhibition after 72 hrs by MTT assay; assay type: functional
Procedure, shortened: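 Compounds predissolved in DMSO, tested in a five-dose series from 0.01 to 100 µM for 72 h, then read by MTT. Percent viability inhibition is taken against control, and GI50 is fitted by nonlinear regression.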

[19] = system: MCF7; experiment: Induction of apoptosis in human MCF7 cells assessed as necrotic cells at 4 uM measured after 24 hrs by Annexin V-FITC/propidium iodide staining based flow cytometry (Rvb=0.83%); assay type: functional; procedure, shortened: as §2
[20] = system: MCF7; experiment: Induction of apoptosis in human MCF7 cells assessed as viable cells at 4 uM measured after 24 hrs by Annexin V-FITC/propidium iodide staining based flow cytometry (Rvb=99.05%); assay type: functional; conditions: read-out: Activity; procedure, shortened: as §2
[21] = system: MCF7; experiment: Induction of apoptosis in human MCF7 cells assessed as necrotic cells at 1 uM measured after 24 hrs by Annexin V-FITC/propidium iodide staining based flow cytometry (Rvb=0.83%); assay type: functional; procedure, shortened: as §2
[22] = system: MCF7; experiment: Induction of apoptosis in human MCF7 cells assessed as early apoptotic cells at 4 uM measured after 24 hrs by Annexin V-FITC/propidium iodide staining based flow cytometry(Rvb=0.12%); assay type: functional; procedure, shortened: as §2
[23] = target: T1, Tyrosyl-DNA phosphodiesterase 1; experiment: Induction of TDP1-DNA complex formation in human MCF7 cells at 10 to 100 uM in presence of TPT by ICE assay; assay type: cell-based; conditions: dose 10-100 µM; procedure, shortened: as §1
[24] = system: MCF7; experiment: Induction of DNA damage in human MCF7 cells assessed as decrease in TPT-induced gammaH2AX foci at 1 uM measured after 6 hrs by DAPI staining based immunofluorescence assay; assay type: functional; design: scale not given: the % may be the effect or the level left; procedure, shortened: as §3
[25] = system: MCF7/TDP1; experiment: Induction of DNA damage in human MCF7/TDP1 cells assessed as decrease in gammaH2AX foci at 2 uM measured after 6 hrs by DAPI staining based immunofluorescence assay; design: scale not given: the % may be the effect or the level left
[26] = system: MCF7; experiment: Induction of DNA damage in human MCF7/TDP1 cells assessed as increase in gammaH2AX foci at 1 uM measured after 6 hrs by DAPI staining based immunofluorescence assay; assay type: functional; procedure, shortened: as §3
[27] = system: MCF7; experiment: Induction of DNA damage in human MCF7/TDP1 cells assessed as decrease in TPT-induced gammaH2AX foci at 2 uM measured after 6 hrs by DAPI staining based immunofluorescence assay; assay type: functional; design: scale not given: the % may be the effect or the level left; procedure, shortened: as §3
[28] = system: MCF7; experiment: Induction of DNA damage in human MCF7/TDP1 cells assessed as decrease in TPT-induced gammaH2AX foci at 1 uM measured after 6 hrs by DAPI staining based immunofluorescence assay; assay type: functional; design: scale not given: the % may be the effect or the level left; procedure, shortened: as §3
[29] = system: MCF7; experiment: Synergistic cytotoxicity against human MCF7/TDP1 cells at 100 nM after 96 hrs in presence of 12-(2-(Dimethylamino)ethyl)-1,2-dihydroxy-[1,3]dioxolo[4',5':4,5]benzo[1,2-c]phenanthridine-13(12H)-one by MTT assay; assay type: functional
[30] = system: MCF7; experiment: Synergistic cytotoxicity against human MCF7 cells at 50 nM after 96 hrs by MTT assay; assay type: functional
[31] = system: MCF7; experiment: Induction of DNA damage in human MCF7/TDP1 cells assessed as increase in gammaH2AX foci measured after 6 hrs by DAPI staining based immunofluorescence assay; assay type: functional; procedure, shortened: as §3
[32] = system: MCF7; experiment: Synergistic cytotoxicity against human MCF7 cells at 50 nM after 96 hrs in presence of 12-(2-(Dimethylamino)ethyl)-1,2-dihydroxy-[1,3]dioxolo[4',5':4,5]benzo[1,2-c]phenanthridine-13(12H)-one by MTT assay; assay type: functional
[33] = system: MCF7; experiment: Synergistic cytotoxicity against human MCF7/TDP1 cells at 100 nM after 96 hrs by MTT assay; assay type: functional

How did the Activity [1] turn out when `CN(C)CCn1c(=O)c2c(O)c(O)ccc2c2ccc3cc4c(cc3c21)OCO4` was run?
Its Activity is “inactive”.

And the Activity [2]?
Its Activity is 14.71%.

What about the CI [3] of the same molecule?
Its CI is <0.3.

And the GI50 [4]?
The GI50 was 3980 nM.

What about the viability at 2 µM [5] of the same molecule?
The viability at 2 µM was 39.7%.

And the Activity [6]?
The Activity was 21.31%.

What about the Activity [7] of the same molecule?
Its Activity is 24.3%.

And the CI [8]?
The CI was <0.3.

What about the viability at 1 µM [9] of the same molecule?
The viability at 1 µM was 70.1%.

What about the Activity [10] of the same molecule?
The Activity was “Active”.

And the Activity [11]?
The Activity was 18%.

What about the inhibition [12] of the same molecule?
Its inhibition is 75%.

And the Activity [13]?
The Activity was 28.99%.

And the Activity [14]?
Its Activity is “Active”.

And the Activity [15]?
The Activity was 48.46%.

What about the Activity [16] of the same molecule?
The Activity was 0.73%.

What about the Activity [17] of the same molecule?
Its Activity is “Active”.

And the GI50 [18]?
Its GI50 is 800 nM.

And the Activity [19]?
Its Activity is 9.31%.

And the viability at 4 µM [20]?
Its viability at 4 µM is 15.7%.

And the Activity [21]?
Its Activity is 0.16%.

What about the Activity [22] of the same molecule?
The Activity was 26.53%.

And the Activity [23]?
Its Activity is “Active”.

What about the Activity [24] of the same molecule?
The Activity was 14%.

And the Activity [25]?
Its Activity is 28%.

What about the Activity [26] of the same molecule?
The Activity was 22%.

And the Activity [27]?
The Activity was 18%.

What about the Activity [28] of the same molecule?
The Activity was 14%.

Which Activity [1] does the source give for `CC[C@@]1(O)C(=O)OCc2c1cc1n(c2=O)Cc2cc3c(CN(C)C)c(O)ccc3nc2-1` [TOPOTECAN] here?
Its Activity is “inactive”.

What about the Activity [29] of the same molecule?
The Activity was 86%.

And the GI50 [4]?
The GI50 was 2590 nM.

What about the Activity [30] of the same molecule?
The Activity was 23%.

What about the Activity [31] of the same molecule?
Its Activity is 34%.

And the Activity [32]?
The Activity was 87%.

What about the Activity [33] of the same molecule?
The Activity was 19%.

And the Activity [26]?
The Activity was 34%.
